Experimental data collected from several papers.
Protocols differ between the studies behind these lines.
Target: Dual specificity protein kinase TTK (TTK, Homo sapiens, UniProt P33981)
Sequence (P33981 1-857, as in one of the studies): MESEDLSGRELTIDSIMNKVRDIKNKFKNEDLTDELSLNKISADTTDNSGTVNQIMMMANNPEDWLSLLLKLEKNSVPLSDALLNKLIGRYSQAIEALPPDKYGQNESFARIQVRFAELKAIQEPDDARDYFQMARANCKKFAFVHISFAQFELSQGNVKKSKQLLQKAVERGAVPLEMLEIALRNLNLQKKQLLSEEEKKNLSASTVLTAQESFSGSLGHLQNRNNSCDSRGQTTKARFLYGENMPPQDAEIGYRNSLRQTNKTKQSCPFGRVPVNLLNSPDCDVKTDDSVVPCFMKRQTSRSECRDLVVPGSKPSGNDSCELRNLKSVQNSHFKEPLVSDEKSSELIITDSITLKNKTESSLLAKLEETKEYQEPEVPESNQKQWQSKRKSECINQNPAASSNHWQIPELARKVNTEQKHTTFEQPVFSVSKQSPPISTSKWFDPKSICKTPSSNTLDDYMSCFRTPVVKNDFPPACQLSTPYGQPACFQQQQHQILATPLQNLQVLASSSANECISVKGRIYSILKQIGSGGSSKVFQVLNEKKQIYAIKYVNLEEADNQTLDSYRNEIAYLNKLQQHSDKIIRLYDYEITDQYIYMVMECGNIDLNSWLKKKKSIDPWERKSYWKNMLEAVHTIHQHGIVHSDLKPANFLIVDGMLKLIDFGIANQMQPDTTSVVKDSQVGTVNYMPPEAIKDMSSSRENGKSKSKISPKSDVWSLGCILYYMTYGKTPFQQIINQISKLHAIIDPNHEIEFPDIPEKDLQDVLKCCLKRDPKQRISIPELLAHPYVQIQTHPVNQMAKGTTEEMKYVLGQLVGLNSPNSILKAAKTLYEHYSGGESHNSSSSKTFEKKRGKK

FC(F)c1nc2ccccc2n1-c1nc(N2CCOCC2)nc(N2CCOCC2)n1 — remaining activity (enzyme activity, inhibitor; 10 µM): 88%
Cn1c2c(c3ccc(Cl)c(Cl)c31)C(C#N)C1(CCNCC1)NC2=O (racemic) — ΔTm (thermal stability, DSF; 10 µM): 0.7 °C
Cc1ccc(NC(=O)c2ccc(CN3CCN(C)CC3)cc2)cc1Nc1nc(-c2cccnc2)cs1 — remaining signal (cell-free assay; 0.5 µM): 112%
CCOCCn1cc(C(=O)Nc2ccc(-n3nc(-c4cccnc4)cc3C(F)(F)F)cn2)ccc1=O — remaining binding (cell-free assay, competition with immobilised ligand; 1 µM): 100%
Cn1c2c(Cl)c(Cl)ccc2c2cn[nH]c(=O)c21 — ΔTm (thermal stability, DSF; 10 µM): 0.6 °C
FC(F)(F)Oc1cccc(-c2cnc3ccc(-c4ccncc4)nn23)c1 — activity vs control (enzyme activity, inhibitor, radiometric; 1 µM): 70%
COc1cc(Nc2cnc(C#N)c(O[C@H](C)CN(C)C)n2)ncc1-c1cnn(C)c1 — remaining activity (enzyme activity, inhibitor, radiometric; 1 µM): 81%
NS(=O)(=O)c1cc(NC(=O)C2(c3ccccc3Cl)CC2)ccc1Oc1cccc(Cl)c1 — remaining binding (cell-free assay, competition with immobilised ligand; 1 µM): 100%
Nc1ncnc2occ(-c3ccc(NC(=O)Nc4cc(C(F)(F)F)ccc4F)cc3)c12 — remaining signal (cell-free assay; 20 µM): 4.5%
CC(C)(C)c1nc(-c2cccc(NS(=O)(=O)c3c(F)cccc3F)c2F)c(-c2ccnc(N)n2)s1 — remaining activity (enzyme activity, inhibitor, radiometric; 1 µM): 92%
O=C(NC[C@@H]1[C@H]2CN(C(=O)OCc3cc(C(F)(F)F)cc(C(F)(F)F)c3)C[C@@H]12)c1ccc2[nH]nnc2c1 — remaining binding (cell-free assay, competition with immobilised ligand; 1 µM): 91%
O=C1NC(=O)c2cc(Nc3ccc(F)cc3)c(Nc3ccc(F)cc3)cc21 — remaining signal (cell-free assay; 0.5 µM): 95.4%
Cc1ccc(C(=O)Nc2ccc(CN3CCN(C)CC3)c(C(F)(F)F)c2)cc1C#Cc1cnc2cccnn12 — remaining activity (enzyme activity; 23.5 nM): 77%
N#CCCc1ccc2c(c1)-c1[nH]c3ccc([N+](=O)[O-])cc3c1CC(=O)N2 — remaining signal (cell-free assay; 0.5 µM): 71.7%
Cn1c2c(c3ccc(Cl)c(Cl)c31)C(C#N)C(C)(C)NC2=O (stereo not shown) — ΔTm (thermal stability, DSF; 10 µM): 1.2 °C
Cn1c(=O)n(-c2ccc(C(C)(C)C#N)cc2)c2c3cc(-c4cnc5ccccc5c4)ccc3ncc21 — remaining activity (enzyme activity, inhibitor; 10 µM): 91%
Cc1c[nH]c2nccc(Oc3c(F)cc(Nc4cc(Cl)nc(N)n4)cc3F)c12 — remaining binding (cell-free assay, competition with immobilised ligand; 0.1 µM): 96%
O=C1Nc2ccc(Cl)cc2C1=Cc1cc(Cl)c(O)c(Cl)c1 — remaining signal (cell-free assay; 0.5 µM): 84.4%
Cc1noc([C@H]2C[C@@H](c3ccc(C(F)(F)F)cc3)CN(C(=O)N3CCS(=O)(=O)C3)C2)n1 — remaining binding (cell-free assay, competition with immobilised ligand; 1 µM): 100%
CC(C)(O)[C@H]1CC[C@H](Nc2ccc3ncc(-c4cccc(C(F)(F)F)c4)n3n2)CC1 — remaining activity (enzyme activity, inhibitor; 1 µM): 79.8%
O=C(N1CCS(=O)(=O)CC1)N1C[C@H](c2ccc(OC(F)(F)F)cc2)C[C@H](c2nc(C3CC3)no2)C1 — remaining binding (cell-free assay, competition with immobilised ligand; 1 µM): 82%
N#CC1c2c([nH]c3c(Cl)c(Cl)ccc23)C(=O)NC12CCCCC2 (racemic) — ΔTm (thermal stability, DSF; 10 µM): 0.9 °C
